PMI act hi M6P: activators of human phosphomannose isomerase at near-saturating mannose 6-phosphate | P34949 | coupled PMI enzyme assay, resazurin fluorescence, 20 min; hits give high values; 1 = untreated enzyme, 0 = substrate-free blank | activation factor at 20 µM | 0.34% of 190,000 active | AID 1216;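 active = activation factor of 2 or more at 20 µM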
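Test system: human phosphomannose isomerase with PGI, G6PDH, diaphorase coupling enzymes / Doses: 20 µM compound, 1% DMSO / Times: enzyme reaction with compound 20 min at room temperature / Measured by: Diaphorase-driven resazurin-to-resorufin fluorescence, excitation 544, emission 590 nm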
KCC2 mod: KCC2 (human) Cl- transport modulation; Q9H2X9; KCC2 cells, thallium flux FluoZin-2 fluorescence; B-score of Tl+ flux slope (higher = more flux/activation; lower = inhibition) at 10 µM; 2.2% of 190,000 active;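 active = thallium flux slope and its plate-corrected score both differing from the plate sample mean at a set confidence after two filtering rounds, in either direction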;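 also: slope of fluorescence scaled to starting intensity during 10 to 20 s after thallium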
PMI activator: phosphomannose isomerase (human) activation; purified human PMI, coupled resazurin fluorescence, 20 min; hits give high values; 1 = vehicle control, 0 substrate-free wells; activation factor at 20 µM; 0.005% of 190,000 active; P34949;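 active = activation factor of 2 or more at 20 µM, relative to plate controls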
ROMK primary: human ROMK K+ channel modulation, primary screen. P48048. Tet-inducible ROMK, thallium flux fluorescence; actives lie on both sides. B-score at 10 µM. 2% of 130,000 active. AID 1918;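 active = signal ratio slope over the read window, or its plate-corrected B-score, at least 3 SD from the plate mean, either direction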;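 also: B-score of the F/F0 ratio slope over 7 to 12 s after thallium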
Target sequence (P48048 whole entry, looked up): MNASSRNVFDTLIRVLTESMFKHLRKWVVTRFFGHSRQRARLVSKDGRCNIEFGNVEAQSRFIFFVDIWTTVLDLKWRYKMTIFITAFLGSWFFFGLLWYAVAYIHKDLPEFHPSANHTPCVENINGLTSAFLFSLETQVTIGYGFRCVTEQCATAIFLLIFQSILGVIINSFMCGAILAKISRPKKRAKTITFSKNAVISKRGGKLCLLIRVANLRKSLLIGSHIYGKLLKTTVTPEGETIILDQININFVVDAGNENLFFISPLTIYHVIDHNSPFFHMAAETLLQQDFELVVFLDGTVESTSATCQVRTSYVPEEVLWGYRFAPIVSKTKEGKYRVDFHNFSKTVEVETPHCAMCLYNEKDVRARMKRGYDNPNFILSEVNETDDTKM
ABCB1 block: blocks JC-1 efflux by human ABCB1 transporter | CCRF-Adr cells, flow cytometry | P08183 | AID 1326 | inhibition, % at 6.6 µM | 0.067% of 190,000 active; in the data active = inhibition above about 40%;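 also: higher value means more JC-1 retained so stronger ABCB1 efflux block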
ABCG2 block: blocks JC-1 efflux by human ABCG2 transporter; 0.1% of 190,000 active; inhibition, % at 6.6 µM; IgMXP3 cells, flow cytometry;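 active = inhibition above 80%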
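Measure – % inhibition of efflux relative to nicardipine and DMSO · Test system – ABCG2 IgMXP3 and barcoded ABCB1 CCRF-Adr cell mix · Control set – nicardipine as high control, DMSO as low control · Compound – one concentration, 6.6 µM final · Signal – flow cytometry of retained JC-1 fluorescence · Timing – 10 min exposure at 25 °C with rotation, no wash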
ROMK hit retest: retested hit modulating human ROMK potassium channel | AID 1917 | normalized thallium flux (F/F0 slope) at 10 µM | shares compounds with ROMK primary | ROMK thallium flux, fluorescence ratio; hits give low values | 54% of 3,000 active;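 active = Flux at 10 µM at least 3 SD below or above vehicle control mean in one or both replicates; inconclusive = no clear call, values can overlap the other calls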
A number is an active result; 0 = inactive; ? = inconclusive; - = no result shown. Hits are enriched below; roughly 3.3% of the tested compounds scored in any of these assays.

SMILES	PMI act hi M6P	KCC2 mod	PMI activator	ROMK primary	ABCB1 block	ABCG2 block	ROMK hit retest
CCCCCCN(C(=O)CCl)c1ccccc1	-	0	-	0	-	-	-
COC(=O)CCCC(=O)Nc1c(F)c(F)c(F)c(F)c1F	0	0	0	-	0	0	-
Cc1cc[n+](-c2nc([O-])n(-c3ccccc3)c2C=O)cc1	-	0	-	0	-	-	-
CN1C(=O)c2ccccc2C(C(=O)O)C1c1cccc(Cl)c1 (configuration not stated)	0	0	0	1.6	0	0	0
COc1ccc(OC)c(NC(=O)c2ccccc2SC)c1	0	-	0	0	0	0	-
CCC(=O)NC1OC(CO)C(O)C(O)C1O (configuration not stated)	0	0	0	-2.4	0	0	0
CC(C)(C)NC(=S)N/N=C\c1ccc(-c2ccc([N+](=O)[O-])cc2)o1	-	0	-	-3.5	-	-	0.048
CCc1c(C(=O)N/N=C/c2ccc(C)o2)csc1C	0	0	0	0	0	0	-
O=C1NC(c2ccc3c(c2)OCO3)Nc2ccccc21 (configuration not stated)	0	-	0	2.2	0	0	0
CCN(CC)CCNC(=O)c1ccc(NC(=O)COc2ccccc2F)cc1	0	-	0	1.9	0	0	0
Cc1ccc(Cn2ccc(=O)c(Cc3c(Cl)cccc3Cl)c2C)cc1	0	-	0	-	0	0	0.049
CC(=O)Nc1ccc(S(=O)(=O)N2CCN(Cc3nc4sc(C)c(C)c4c(=O)[nH]3)CC2)cc1	-	-	-	-	-	-	0
CCOCCCNCc1ccc(OC)c(OC)c1	0	0	0	-	0	0	-
COc1cc(C2CC(=O)c3cnc(N)nc3C2)cc(OC)c1OC (configuration not stated)	0	0	0	3.9	0	0	0
Cc1cc(-c2nn(-c3ccccc3F)cc2CN2CCN(c3ccncc3)CC2)c(C)s1	0	-	0	-3.05	0	0	0.0635
Cc1[nH]n(-c2ccccc2)c(=O)c1C(=O)c1cccc(F)c1	0	0	0	0	0	0	-
CC(C)(C)N(NC(=O)Nc1ccc(Cl)c(Cl)c1)C(=O)c1ccccc1	0	0	0	-	0	0	0
Cc1ccc2nc(N3CCN(S(=O)(=O)c4ccc5c(c4)OCCO5)CC3)c(C#N)cc2c1	0	-	0	-	0	0	-
CC(C)CCN1CCN(Cc2nc3c(s2)CCCC3)CC1CCO (configuration not stated)	0	0	0	0	0	0	-
O=C1Nc2ccccc2/C1=C/c1cccnc1	0	0	0	0	0	0	-
N#Cc1ccc(/C=C/C(=O)c2cccnc2)cc1	0	0	0	-3.3	0	0	0.045
COc1ccc(S(=O)(=O)N2CCC(N3CCN(c4ccccc4)CC3)CC2)cc1	0	0	0	-	0	0	-
CCOC(=O)Cc1csc(NC(=O)c2csc3c2CCCC3)n1	0	0	0	-	0	0	0
Cn1c2ccccc2c(=O)c2c(=O)n(-c3ccc(F)cc3)c(-c3cccs3)nc21	-	0	-	-	-	-	-
CC(=C\c1ccccc1)/C=C1/SC(=S)N(C(C(=O)O)C(C)C)C1=O (configuration not stated)	0	-	0	-	0	0	0
SMILES	PMI act hi M6P	KCC2 mod	PMI activator	ROMK primary	ABCB1 block	ABCG2 block	ROMK hit retest
COc1ccc(S(=O)(=O)N2CCC[C@H]2C(=O)NC2=NCCS2)cc1	0	0	0	-	0	0	0
CCCNC(=O)c1cc(-c2ccc(Br)cc2)on1	0	0	0	-	0	0	0
COc1ccc(N(C(=O)/C=C/C(=O)Nc2cc(C)on2)C(C(=O)NC2CCCC2)c2ccccc2C)cc1 (configuration not stated)	0	0	0	-6.4	-	0	0.057
Cc1ccc(NC(=S)NNC(=S)Nc2ccc(C)cc2C)cc1	0	0	0	5.3	0	0	0
Cn1nnc2ccccc2c1=O	0	0	0	0	0	0	-
O=C(NNC(=O)c1cccnc1SCc1cccc([N+](=O)[O-])c1)c1ccc(F)cc1	0	0	0	0	0	0	-
O=C(NNC(=S)Nc1ccccc1C(F)(F)F)c1ccc(Br)o1	0	0	0	0	0	0	-
O=C(COC(=O)c1cc2ccccc2oc1=O)Nc1ccc(F)cc1F	-	0	-	-	-	-	-
